aSyn 5UTR inh = MLPCN primary screen, SNCA 5' untranslated region; inhibition, % (tested at 7.5 µM); alpha-synuclein 5'UTR reporter, inhibitor activity; AID 1813, 2009; 300,000 tested, 0.82% active; in the data active = inhibition above about 60%; inconclusive = no clear call, values can overlap the other calls;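 note: H4 neuroglioblastoma cells stably carrying SNCA 5'UTR luciferase fusion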
CSC inhib = cancer stem cell viability inhibitors, primary screen, luminescence; 300,000 tested, 1.1% active; inhibition, % at 7.5 µM; cancer stem cell-like cells viability; in the data active = inhibition above about 75%; inconclusive = no clear call, values can overlap the other calls; tested in HMLE shEcad cells
SKKanGAS inh = S. pyogenes SKKanGAS growth inhibitors in kanamycin, primary screen, streptokinase expression inhibitor project, SKKanGAS strain, BacTiter-Glo luminescence; inhibition, % at 7.5 µM; 300,000 tested, 1.3% active; 6 h;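 active = mean replicate score, as percent of positive control median, at least 50; inconclusive = mean below 50 but one replicate at or above 50; inactive = mean and every replicate below 50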;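 note: strain carries kanamycin resistance gene driven by streptokinase promoter and grows in 40 µg/ml kanamycin; loss of luminescence reflects streptokinase promoter inhibition or plain growth inhibition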
T cruzi inh = inhibitors of intracellular T. cruzi growth, primary screen, luminescence, NIH3T3 host cells; T. cruzi beta-gal in NIH3T3, 90 h; inhibition, % (concentration not given with the values); 300,000 tested, 1.4% active;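 active = mean inhibition across valid replicates above about 55%, limit read from the data; inconclusive = mean below that limit but half or more replicates reach it; inactive = mean below it, under half of replicates reach it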;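 note: signal also drops with host cell toxicity which is not excluded here; higher percent means less beta-gal luminescence so fewer parasites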
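System: Mouse NIH/3T3 fibroblasts infected with β-gal-expressing T. cruzi Tulahuen C4 | Quantity: NIH/3T3 cells, 5,000 per well | Reagent: 5000 reporter trypomastigotes per well | Dosing: Compound pinned at 50 nL/well, DMSO | Schedule: 3 h host attachment, then at least 90 h co-culture | Detection: GalScreen luminescence, 60 min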
Mdm2-MdmX inh = inhibitors of human Mdm2-MdmX association, primary screen, cell-based, luminescence, split luciferase, SaOS-2, uHTS; Protein Mdm4 (Homo sapiens) + E3 ubiquitin-protein ligase Mdm2 (Homo sapiens), …; SaOS-2 split-luciferase Mdm2/MdmX complementation; inhibition, % at 8 µM; 330,000 tested, 3% active;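 active = inhibition of at least 50% at 8 µM in the primary screen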
Mdm2-MdmX conf = Mdm2-MdmX complex disruptors, retested hits, confirmation, luminescence, single concentration; inhibition, % at 8 µM; 10,000 tested, 55% active; shares compounds with Mdm2-MdmX inh; Mdm2-MdmX binding, luminescent assay; in the data active = inhibition above about 40%
FLuc counter = full-length luciferase signal inhibition, confirmation, counter-screen for Mdm2/MdmX interaction inhibitor project, cell-based, single concentration, SaOS-2 | shares compounds with Mdm2-MdmX inh | SaOS-2 full-length luciferase counterscreen, luminescence | inhibition, % at 8 µM | 6,200 tested, 77% active;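 active = mean inhibition at 8 µM reaching about 37%, which flags the compound as non-specific, limit read from the data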;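 note: p53-null SaOS-2 cells with luciferase driven by a doxycycline-inducible promoter; compound on cells about two nights before reading with doxycycline added after day one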
Each line names hits and unclear results; the compound was inactive in the other large screens (follow-up assays come after a bar, where shown). Compounds with a hit are over-represented: about 5.4% of the library has one in this group of screens.

CCOc1ccc(NS(=O)(=O)c2cc(NC(=O)c3ccc(C)cc3)ccc2Cl)cc1	SKKanGAS inh 60, Mdm2-MdmX inh 57 | Mdm2-MdmX conf 67 | FLuc counter 64
N#Cc1c(C(F)(F)F)cc(-c2ccccc2)nc1SCC(=O)Nc1sc2c(c1C#N)CCC2	Mdm2-MdmX inh 72 | Mdm2-MdmX conf 64 | FLuc counter 55
CCc1ccc(N=C2N=C(N)c3ccccc32)cc1	Mdm2-MdmX inh 55 | Mdm2-MdmX conf inactive
Cc1ccc(NC(=O)c2cc(Cl)nc3ccccc23)cc1	none
COc1ccc([C@@H]2C[C@H]3CN(Cc4ccccc4OC)C(=O)[C@]34CCCN24)cc1C	none
Cc1ccc(C(=O)NN(C)c2nc3ccccc3nc2C(F)(F)F)cc1	Mdm2-MdmX inh 70 | Mdm2-MdmX conf 54 | FLuc counter 61
CCOc1ccc(NC(=O)c2cccc(-n3cccc3)c2)cc1S(=O)(=O)N1CCOCC1	none (no result: aSyn 5UTR inh, CSC inhib, SKKanGAS inh, T cruzi inh)
Cc1ccc(-n2nc(C)c3c(C)c(CCC(=O)Nc4ccc(CN5CCCC5)cc4)c(C)nc32)cc1	aSyn 5UTR inh 104, CSC inhib inconclusive, T cruzi inh 72, Mdm2-MdmX inh 89 | Mdm2-MdmX conf 50 | FLuc counter inactive
CCCCN(C(=O)CSCc1c(C)noc1C)c1c(N)n(CCCC)c(=O)[nH]c1=O	none
C=CCn1c(NC(=O)c2ccco2)nc2ccccc21	none
COc1ccc(NC(=O)Cn2nnc(-c3ccccc3NS(=O)(=O)c3ccc(OC)cc3)n2)cc1	aSyn 5UTR inh 106.5, Mdm2-MdmX inh 67.0 | Mdm2-MdmX conf 54.8 | FLuc counter 83.4
COc1ccccc1CNS(=O)(=O)c1cc(C(=O)NCC2CCCO2)c(Cl)cc1Cl (stereo not given)	none (no result: aSyn 5UTR inh, CSC inhib, SKKanGAS inh, T cruzi inh)
Cc1cc(C(=O)CN2CCC(C)CC2)c(C)n1-c1ccccc1F	T cruzi inh 57, Mdm2-MdmX inh 66 | Mdm2-MdmX conf 76 | FLuc counter 70
COc1ccccc1NC(=S)N(Cc1ccc(C)cc1)Cc1cccnc1	none
O=C(NCc1cccc(F)c1)C1CCN(C(=O)c2sccc2-n2cccc2)CC1	none
Oc1cc(NCc2ccc(Cl)cc2)cc2cccnc12	none (no result: aSyn 5UTR inh, CSC inhib, SKKanGAS inh, T cruzi inh)
CCCCn1c(N)c(N(CCOC)C(=O)c2cccc(S(=O)(=O)N(C)c3ccc(C)cc3)c2)c(=O)[nH]c1=O	none
C/C=C/c1ccc(O)c(OC)c1	none (no result: aSyn 5UTR inh, SKKanGAS inh, T cruzi inh)
Cc1cc(C)c(-c2csc(NC(=O)/C=C/c3cccs3)n2)c(C)c1	aSyn 5UTR inh inconclusive, Mdm2-MdmX inh 70 | Mdm2-MdmX conf 61 | FLuc counter 72
Nc1ccccc1NC(=O)CCn1c(=S)[nH]c2ccccc2c1=O	none
CC1Nc2ncnc(N3CCc4ccccc4C3)c2N(Cc2ccc(Br)cc2)C1=O (stereo not given)	Mdm2-MdmX inh 54 | Mdm2-MdmX conf inactive | FLuc counter 58
Cc1cc(CNC(=O)COC(=O)Cn2[nH]c(=O)c3ccccc3c2=O)cc(C)c1O	none (no result: CSC inhib)
CCn1c(=O)n(CC)c2cc(N3CCCC3)c(NC(=O)c3cc(Cl)ccc3OC)cc21	Mdm2-MdmX inh 64 | Mdm2-MdmX conf inactive
CCN(C(=O)C(C)Sc1nnc(-c2ccncc2)n1C)C1CCCCC1 (stereo not given)	none (no result: aSyn 5UTR inh, SKKanGAS inh, T cruzi inh)
COc1ccccc1NC(=O)/C(C#N)=C/C=C/c1ccco1	Mdm2-MdmX inh 50 | Mdm2-MdmX conf 54 | FLuc counter 64
Cc1ccc(C(C)C)cc1NC(=O)Nc1ccc([N+](=O)[O-])cc1	CSC inhib 88.9, SKKanGAS inh 87.9, Mdm2-MdmX inh 89.1 | Mdm2-MdmX conf 81.5 | FLuc counter 41.7
CC1CCCCN1S(=O)(=O)c1ccc(C(=O)Nc2ccccc2-c2nc3ccccc3[nH]2)cc1 (stereo not given)	none
CC(=O)NS(=O)(=O)c1ccc(NC(=O)[C@@H]2CCCN2S(=O)(=O)c2ccc(Cl)cc2)cc1	none (no result: aSyn 5UTR inh, SKKanGAS inh, T cruzi inh)
CNCC[C@H](Oc1cccc2ccccc12)c1cccs1	none
CCCSc1nsc(NC(=O)Nc2ccc(F)cc2F)n1	CSC inhib 95, SKKanGAS inh 64, Mdm2-MdmX inh 87 | Mdm2-MdmX conf 59 | FLuc counter 71
CCn1cc(CNC(=O)c2cccc([N+](=O)[O-])c2)c(C)n1	none
CCOc1ccc(CCNC(=O)c2cc(-c3ccccc3)c(N3CCOCC3)s2)cc1OCC	none
COc1ccc(CCN(C)CC(=O)Nc2cc(C)nc3ccccc23)cc1OC	none
CN(C)CCNc1ccc(-c2nn(C)c(=O)c3ccccc23)cc1[N+](=O)[O-]	T cruzi inh 72, Mdm2-MdmX inh 53 | Mdm2-MdmX conf inactive | FLuc counter 78
O=C(Nc1cccc2c1CCCC2)c1ccc(Cl)c([N+](=O)[O-])c1	Mdm2-MdmX inh 55.9 | Mdm2-MdmX conf inactive
Clc1ccc(Cn2ncc3c(NCc4ccccc4)ncnc32)c(Cl)c1	CSC inhib 77, Mdm2-MdmX inh 69 | Mdm2-MdmX conf 69 | FLuc counter 39
Cc1ccccc1OCc1nc2ccccc2c(=O)n1/N=C/c1c[nH]c2ccccc12	none
CCC(=O)NC(c1ccco1)c1cc(Cl)c2ccccc2c1O (stereo not given)	none (no result: aSyn 5UTR inh, SKKanGAS inh, T cruzi inh)
O=c1oc(-c2ccccc2Br)nc2ccccc12	Mdm2-MdmX inh 65 | Mdm2-MdmX conf 50 | FLuc counter 47
N=c1ccn(CC(=O)c2ccc(-c3ccccc3)cc2)cc1	aSyn 5UTR inh 109.6, T cruzi inh 57.8, Mdm2-MdmX inh 66.0 | Mdm2-MdmX conf 69.3 | FLuc counter 41.3
O=C(/C=C/c1ccc(OCCCF)cc1)Nc1ccnc(-c2ccncc2)n1	Mdm2-MdmX inh 62.2 (no result: CSC inhib) | Mdm2-MdmX conf inactive
COc1ccc(CCN(Cc2ccccn2)C(=S)Nc2cccc(SC)c2)cc1OC	none
CN(C(=O)CSc1cc(C(=O)c2nccn2C)c2ccccc2n1)c1ccccc1	Mdm2-MdmX inh 52.7 (no result: CSC inhib) | Mdm2-MdmX conf 62.6 | FLuc counter 81.3
O=C(Nc1ccccc1C(=O)N1CCCC1)c1ncoc1-c1cccc(Cl)c1	none
